In ChEMBL document CHEMBL1955800, “Synthesis and biological validation of novel pyrazole derivatives with anticancer activity guided by 3D-QSAR analysis” (Bioorg Med Chem, 2012):

What was measured:
[1] = test system: A549; assay: Growth inhibition of human A549 cells after 48 hrs by MTS assay; format: functional, cell-based; conditions: A549, 48 h
Method in brief: (§1)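 Seeded at 5 × 10³ cells/well in F12K (A549) or RPMI 1640 (NCI-H23) with 10% FBS, 37 °C, 5% CO₂, 3 h, then exposed 48 h to compounds at final 100–0.2 µM (10 mM DMSO stocks, 1% DMSO constant). MTS reagent added and incubated at 37 °C. Formazan from metabolically active cells measured, growth relative to untreated control, IC50 derived.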

[2] = test system: A549; assay: Antiproliferative activity against human A549 cells after 48 hrs by BrdU assay; format: functional, cell-based; conditions: A549, 48 h
Method in brief: (§2)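 Seeded at 5 × 10³ cells/well in RPMI 1640 + 10% FBS, 37 °C, 5% CO₂, 3 h. Compounds from 10 mM DMSO stocks, final 100–0.2 µM with 1% DMSO, 48 h. BrdU (final 10 µM) added for 3 h, then cells fixed and DNA denatured 30 min rt, ELISA absorbance read. DNA synthesis reduction relative to untreated cells, IC50 by curve fit.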

[3] = test system: NCI-H23; assay: Antiproliferative activity against human NCI-H23 cells after 48 hrs by BrdU assay; format: functional, cell-based; conditions: NCI-H23, 48 h; method in brief: as §2
[4] = test system: NCI-H23; assay: Growth inhibition of human NCI-H23 cells after 48 hrs by MTS assay; format: functional, cell-based; conditions: NCI-H23, 48 h; method in brief: as §1
[5] = Solubility of the compound in DMSO; format: physicochemical

Row | IC50 ([1]; read-out: IC50) [µM] | IC50 ([1]; read-out: pIC50 (converted)) [µM] | IC50 [2] [µM] | IC50 [3] [µM] | IC50 [4] [µM] | solubility [5] | Compound
1 | 5.2 | 5.25 | 0.7 | 0.57 | 3.35 |  | O=C(N/N=C/c1cccc(O)c1O)c1cc(-c2ccc(Cl)cc2)nn1Cc1ccc(Cl)nc1
2 | 7.8 | 7.76 | 0.4 | 0.3 | 3.91 |  | CC(C)(C)c1ccc(Cn2nc(-c3ccc(Cl)cc3)cc2C(=O)N/N=C/c2cccc(O)c2O)cc1
3 | 16 | 15.8 | 9.05 | 7.86 | 13.5 |  | O=C(N/N=C/c1ccc(F)cc1F)c1cc(-c2ccc(Cl)cc2)nn1Cc1ccc(Cl)nc1
4 | > 100 | > 100 | > 100 | 21.9 | > 100 |  | CC(C)(C)c1ccc(Cn2nc(-c3ccc(Cl)cc3)cc2C(=O)N/N=C/c2ccc(F)cc2F)cc1
5 | > 100 | > 100 | > 100 | > 100 | > 100 | Insoluble | N#Cc1ccc(/C=N/NC(=O)c2cc(-c3ccc(Cl)cc3)nn2Cc2ccc(Cl)nc2)cc1
6 | 50.5 | 50.1 | 38.3 | 27.9 | 44.4 |  | N=C(NO)c1cc(-c2ccc(Cl)cc2)nn1Cc1ccc(Cl)nc1
7 | 17.7 | 17.8 | 17 | 12.3 | 16.5 |  | CC(C)(C)c1ccc(Cn2nc(-c3ccc(Cl)cc3)cc2C(=N)NO)cc1
8 | 83.2 | 83.2 | 26.8 | 15.6 | 21.9 |  | CC(C)(C)c1ccc(Cn2nc(-c3ccc(Cl)cc3)cc2/C(N)=N/OC(=O)c2cccc(O)c2O)cc1
9 | > 100 | > 100 | 1.54 | 0.36 | > 100 |  | CC(C)(C)c1ccc(Cn2nc(-c3ccc(Cl)cc3)cc2-c2noc(-c3cccc(O)c3O)n2)cc1
10 |  |  |  | 0.27 | 3.04 |  | O=C(N/N=C/c1ccccc1O)c1cc(-c2ccc(Cl)cc2)nn1Cc1ccc(Cl)nc1
